The source made the active and inactive calls. The rule behind the calls is not given here.
Legend:
Rattus norvegicus [1] = assay: Antiobesity activity in high fat diet-induced obese Sprague-Dawley rat assessed as reduction of body weight at 3 mg/kg, po qd for 7 days relative to control; type: functional; parameters: scale not given: the % may be the effect or the level left
In short: (§1)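 Seven-day rat study: once-daily oral dosing at 3, 10 or 30 mg/kg, with 1, 3 and 100 mg/kg also used for one series. Compounds were given as spray-dried dispersions in hydroxypropylmethylcellulose acetate succinate. Food intake, body weight, liver TG and serum ALT were measured against vehicle. Systemic exposure was reported as AUC (ng h/mL). Significance versus vehicle was set at P ≤ 0.05.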

[2] = Oral bioavailability in beagle dog at 2.5 mg/kg; type: ADME, organism-based, Canis lupus familiaris; conditions: in vivo
Rattus norvegicus [3] = assay: Antiobesity activity in po dosed high fat diet-induced obese Sprague-Dawley rat assessed as reduction of reduction of triglyceride accumulation in liver administered daily for 3 days; type: functional; conditions: 72 h, read-out: MED
In short: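 Male Sprague–Dawley rats (about 300 g; n = 5 per group) were acclimatized for seven days to a high-fat diet (45% kcal from fat). They received three consecutive daily oral gavage doses in SEDDS:H₂O 10:90 vehicle 1.5 h before the dark cycle. Food intake was recorded, and liver TG was then measured against the vehicle group.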

Rattus norvegicus [4] = assay: Antiobesity activity in high fat diet-induced obese Sprague-Dawley rat assessed as reduction of triglyceride accumulation in liver at 10 mg/kg, po administered daily for 3 days relative to control; type: functional
In short: (§2)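 Male Sprague–Dawley rats (~300 g, n = 5 per group) were acclimatized for seven days to a high-fat diet (45% kcal from fat). They received three consecutive daily oral gavage doses 1.5 h before the dark cycle. Vehicle was SEDDS:H2O 10:90, with SEDDS made of Miglyol 812 10%, triacetin 30%, polysorbate 80 20% and Capmul MCM 30%. Food intake was recorded during dosing, and liver TG was measured afterwards, both against vehicle.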

Rattus norvegicus [5] = assay: Antiobesity activity in high fat diet-induced obese Sprague-Dawley rat assessed as reduction of body weight at 10 mg/kg, po qd for 7 days relative to control; type: functional; parameters: scale not given: the % may be the effect or the level left; in short: as §1
Rattus norvegicus [6] = assay: Antiobesity activity in high fat diet-induced obese Sprague-Dawley rat assessed as reduction of food intake at 10 mg/kg, po administered with 25% SDD formulation daily for 3 days relative to dirlotapide; type: functional; parameters: scale not given: the % may be the effect or the level left
In short: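 Three-day oral dosing study in male Sprague–Dawley rats (~300 g, n = 5 per group) fed a high-fat diet (45% kcal from fat). Animals received daily gavage doses 1.5 h before the dark cycle. Compound was given as a spray-dried dispersion made by spray drying compound with hydroxypropylmethylcellulose acetate succinate. Food intake was recorded during dosing and liver TG measured afterwards, both against vehicle.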

Rattus norvegicus [7] = assay: Toxicity in high fat diet-induced obese Sprague-Dawley rat assessed as change in serum ALT level at 10 mg/kg, po qd for 7 days relative to control; type: organism-based; parameters: dose 10 mg/kg, route oral; conditions: in vivo, 168 h
In short: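 Seven-day study in high-fat-diet rats. Compound was given once daily by mouth as a spray-dried dispersion, with vehicle controls. Serum ALT was measured alongside food intake, body weight, liver TG and systemic exposure (AUC). ALT is expressed as % change versus vehicle, with significance set at P ≤ 0.05.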

Rattus norvegicus [8] = assay: Antiobesity activity in high fat diet-induced obese Sprague-Dawley rat assessed as triglyceride accumulation in liver at 3 mg/kg, po administered daily for 3 days relative to control; type: functional, organism-based; parameters: dose 3 mg/kg; in short: as §2
Rattus norvegicus [9] = assay: Antiobesity activity in high fat diet-induced obese Sprague-Dawley rat assessed as reduction of triglyceride accumulation in liver at 10 mg/kg, po administered daily for 3 days relative to dirlotapide; type: functional; parameters: scale not given: the % may be the effect or the level left; in short: as §2
Rattus norvegicus [10] = assay: Antiobesity activity in high fat diet-induced obese Sprague-Dawley rat assessed as reduction in body weight at 100 mg/kg, po administered daily for 3 days relative to control; type: functional; parameters: scale not given: the % may be the effect or the level left
Rattus norvegicus [11] = assay: Antiobesity activity in high fat diet-induced obese Sprague-Dawley rat assessed as reduction in body weight at 10 mg/kg, po administered with 25% SDD formulation daily for 3 days relative to control; type: functional; parameters: scale not given: the % may be the effect or the level left
Rattus norvegicus [12] = assay: Antiobesity activity in high fat diet-induced obese Sprague-Dawley rat assessed as triglyceride accumulation in liver at 1 mg/kg, po administered daily for 3 days relative to control; type: functional, organism-based; parameters: dose 1 mg/kg; in short: as §2
Rattus norvegicus [13] = assay: Drug metabolism in rat assessed as formation of N-(2-((4-fluorobenzyl)(methyl)amino)-2-oxo-1-phenylethyl)-2-(4'-(1-hydroxy-2-methylpropan-2-yl)biphenyl-2-ylcarboxamido)quinoline-6-carboxamide at 30 mg/kg, po administered as single dose; type: ADME, organism-based; parameters: dose 30 mg/kg, route oral; conditions: in vivo
Rattus norvegicus [14] = assay: Antiobesity activity in high fat diet-induced obese Sprague-Dawley rat assessed as reduction of food intake at 30 mg/kg, po qd for 7 days relative to control; type: functional; parameters: scale not given: the % may be the effect or the level left; in short: as §1
[15] = AUC in high fat diet-induced obese Sprague-Dawley rat at 10 mg/kg, po qd for 7 days; type: ADME, organism-based; parameters: dose 10 mg/kg, route oral; conditions: plasma; in short: as §1
Canis familiaris = assay: Drug metabolism in beagle dog assessed as formation of 2-(2'-(6-(2-((4-fluorobenzyl)(methyl)amino)-2-oxo-1-phenylethylcarbamoyl)quinolin-2-ylcarbamoyl)biphenyl-4-yl)-2-methylpropanoic acid at 2.5 mg/kg, po administered as single dose; type: ADME, organism-based, Canis lupus familiaris; parameters: dose 2.5 mg/kg, route oral; conditions: in vivo
Rattus norvegicus [16] = assay: Antiobesity activity in high fat diet-induced obese Sprague-Dawley rat assessed as reduction of food intake at 30 mg/kg, po administered daily for 3 days relative to control; type: functional; parameters: scale not given: the % may be the effect or the level left; in short: as §2
Rattus norvegicus [17] = assay: Antiobesity activity in po dosed high fat diet-induced obese Sprague-Dawley rat assessed as reduction of body weight administered daily for 3 days; type: functional; conditions: 72 h, read-out: MED
Rattus norvegicus [18] = assay: Antiobesity activity in high fat diet-induced obese Sprague-Dawley rat assessed as reduction of food intake at 1 mg/kg, po administered daily for 3 days relative to control; type: functional; parameters: scale not given: the % may be the effect or the level left; in short: as §2
Rattus norvegicus [19] = assay: Antiobesity activity in high fat diet-induced obese Sprague-Dawley rat assessed as reduction in body weight at 30 mg/kg, po administered daily for 3 days relative to dirlotapide; type: functional; parameters: scale not given: the % may be the effect or the level left
Rattus norvegicus [20] = assay: Antiobesity activity in high fat diet-induced obese Sprague-Dawley rat assessed as reduction of food intake at 10 mg/kg, po qd for 7 days relative to control; type: functional; parameters: scale not given: the % may be the effect or the level left; in short: as §1
Rattus norvegicus [21] = assay: Antiobesity activity in high fat diet-induced obese Sprague-Dawley rat assessed as reduction of triglyceride accumulation in liver at 10 mg/kg, po qd for 7 days relative to control; type: functional; parameters: scale not given: the % may be the effect or the level left; in short: as §1

Compound CN(Cc1ccc(F)cc1)C(=O)[C@@H](NC(=O)c1ccc2nc(NC(=O)c3ccccc3-c3ccc(C(C)(C)C)cc3)ccc2c1)c1ccccc1 has an Activity (Rattus norvegicus [1]) of 85%, a bioavailability [2] of under 3% and a minimal effective dose (Rattus norvegicus [3]) of 3 mg/kg. For the same compound, the Activity (Rattus norvegicus [4]) was “inactive”, the Activity (Rattus norvegicus [5]) was 255% and the Activity (Rattus norvegicus [6]) was 8%. For the same compound, the Activity (Rattus norvegicus [7]) was 143%, the Activity (Rattus norvegicus [8]) was “inactive” and the Activity (Rattus norvegicus [9]) was 120%. For the same compound, the Activity (Rattus norvegicus [10]) was 107%, the Activity (Rattus norvegicus [11]) was 96% and the Activity (Rattus norvegicus [12]) was “inactive”. For the same compound, the Drug metabolism (Rattus norvegicus [13]) was “Active”, the Activity (Rattus norvegicus [14]) was 48% and the AUC at 168 h [15] was 42 ng·h/mL. The Drug metabolism (Canis familiaris) was “Active”, the Activity (Rattus norvegicus [16]) was 41% and the minimal effective dose (Rattus norvegicus [17]) was 3 mg/kg. For the same compound, the Activity (Rattus norvegicus [18]) was 12%, the Activity (Rattus norvegicus [19]) was 75% and the Activity (Rattus norvegicus [20]) was 51%. For the same compound, the Activity (Rattus norvegicus [21]) was 219%.
